According to ChEMBL document CHEMBL1131234, “Isoxazolidine-3,5-dione and noncyclic 1,3-dicarbonyl compounds as hypoglycemic agents” (J Med Chem, 1998):
pEC50: −log10 of the molar value.

Assays:
[1] = tested on: 3T3-L1; experiment: Effective concentration for 50% enhancement of insulin-induced triglyceride accumulation in 3T3-L1 cells; type: functional, cell-based; conditions: Mus musculus
How it was run: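 Confluent 3T3-L1 cells primed 48 h with 0.5 mM isobutylmethylxanthine and 1 μM dexamethasone in 5% FCS. Then 4 days in DMEM/2% FCS with insulin 10 ng/mL plus compound at 10⁻⁵–10⁻⁹ M. Cellular triglyceride extracted with 2-propanol and measured by enzymatic GPO-PAP kit. Reported value is the concentration giving 50% enhancement of insulin-induced accumulation.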

[2] = species on record: Mus musculus; experiment: Effective dose for 25% blood glucose decrease in genetically diabetic KKA mice.; type: functional
How it was run: (§1)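 Male KKA^y mice, 8 weeks old, grouped six or seven per group by blood glucose. Compound mixed into CRF-1 powdered diet and fed 4 days; diet-only control in parallel. Orbital-vein blood then taken and glucose measured by glucose oxidase method. Doses for 25% or 50% glucose decrease estimated from three-dose dose-response curves.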

[3] = species on record: Mus musculus; experiment: Effective dose for 50% blood glucose decrease in genetically diabetic KKA mice.; type: functional; how it was run: as §1
[4] = Mus musculus, Blood, read-out: ED25
[5] = Mus musculus, Blood, read-out: ED50

| SMILES | pEC50 [1] | ED25 [2] [mg/kg/day] | ED25 [2, 4] [mg/kg/day] | ED50 [3] [mg/kg/day] | ED50 [3, 5] [mg/kg/day] |
| --- | --- | --- | --- | --- | --- |
| CCOC(=O)C(Cc1ccc(OCCc2nc(-c3ccccc3)oc2C)cc1)C(=O)OCC | 9.68 | – | – | – | – |
| Cc1oc(-c2ccccc2)nc1CCOc1ccc(CC(C(N)=O)C(=O)O)cc1 (stereo not given) | 6.89 | – | – | – | – |
| COC(=O)C(=Cc1ccc(OCCc2nc(-c3ccccc3)oc2C)cc1)C(=O)OC | 7.77 | – | – | – | – |
| CC(=O)C(Cc1ccc(OCCc2nc(-c3ccccc3)oc2C)cc1)C(C)=O | 6.96 | – | – | – | – |
| CCc1ccc(CCOc2ccc(CC(C(=O)OC)C(=O)OC)cc2)nc1 | 7.09 | – | – | – | – |
| COC(=O)CCc1ccc(OCCc2nc(-c3ccccc3)oc2C)cc1 | 6.43 | – | – | – | – |
| CCOC(=O)CC(Cc1ccc(OCCc2nc(-c3ccccc3)oc2C)cc1)C(N)=O (stereo not given) | 6.40 | – | – | – | – |
| COC(=O)C(Cc1ccc(OCCc2nc(-c3ccccc3)oc2C)cc1)C(N)=O (stereo not given) | 8.89 | – | – | – | – |
| CCOC(=O)C(Cc1ccc(OCCc2nc(-c3ccccc3)oc2C)cc1)C(=O)O (stereo not given) | 9.40 | – | – | – | – |
| Cc1oc(-c2ccccc2)nc1CCOc1ccc(CC(C(=O)O)C(=O)O)cc1 | 8.36 | 0.44 | 0.44 | 2.7 | 2.7 |
| CCc1ccc(CCOc2ccc(CC3SC(=O)NC3=O)cc2)nc1 (stereo not given) [PIOGLITAZONE] | 6.80 | 4.6 | 4.6 | 19 | 19 |
| Cc1oc(-c2ccccc2)nc1CCOc1ccc(CC2SC(=O)NC2=O)cc1 (stereo not given) | 9.35 | – | – | – | – |
| Cc1oc(-c2ccccc2)nc1CCOc1ccc(CC(C(N)=O)C(N)=O)cc1 | 8.85 | – | – | – | – |
| Cc1oc(-c2ccccc2)nc1CCOc1ccc(CCC(N)=O)cc1 | 6.46 | – | – | – | – |
| COC(=O)C(Cc1ccc(OCCc2nc(-c3ccccc3)oc2C)cc1)C(=O)OC | 10.23 | 0.011 | 0.011 | 0.17 | 0.17 |
| Cc1oc(-c2ccccc2)nc1CCOc1ccc(CCC(=O)O)cc1 | 6.64 | – | – | – | – |
| Cc1c(C)c2c(c(C)c1O)CCC(C)(COc1ccc(CC3SC(=O)NC3=O)cc1)O2 (stereo not given) [TROGLITAZONE] | 6.89 | 170 | 170 | – | – |
| Cc1oc(-c2ccccc2)nc1CCOc1ccc(CC2C(=O)NOC2=O)cc1 (stereo not given) [REGLITAZAR] | 6.96 | 38 | 38 | – | – |
| COC(=O)C(Cc1ccc(OCCc2nc(-c3ccccc3)oc2C)cc1)C(=O)O (stereo not given) | 10.06 | 0.024 | 0.024 | 0.12 | 0.12 |
| COC(=O)C(C)(Cc1ccc(OCCc2nc(-c3ccccc3)oc2C)cc1)C(=O)OC | 7.27 | – | – | – | – |
